What is called Ki is a measure of affinity in units of concentration, obtained from inhibition or displacement.

Several values for one entry are separate records, joined by “and”; a condition that tells them apart may be missing. Identical values can stand only once. Where only a bound is given, the exact number is not on record here.

Data on 25 compounds can be found in ChEMBL document CHEMBL1132478, “Design and synthesis of novel alpha(1)(a) adrenoceptor-selective antagonists. 3. Approaches to eliminate opioid agonist metabolites by using substituted phenylpiperazine side chains” (J Med Chem, 1999).

Test [1] deals with T1, Alpha-1D adrenergic receptor (Homo sapiens, UniProt P25100).
T1 sequence (P25100 whole entry): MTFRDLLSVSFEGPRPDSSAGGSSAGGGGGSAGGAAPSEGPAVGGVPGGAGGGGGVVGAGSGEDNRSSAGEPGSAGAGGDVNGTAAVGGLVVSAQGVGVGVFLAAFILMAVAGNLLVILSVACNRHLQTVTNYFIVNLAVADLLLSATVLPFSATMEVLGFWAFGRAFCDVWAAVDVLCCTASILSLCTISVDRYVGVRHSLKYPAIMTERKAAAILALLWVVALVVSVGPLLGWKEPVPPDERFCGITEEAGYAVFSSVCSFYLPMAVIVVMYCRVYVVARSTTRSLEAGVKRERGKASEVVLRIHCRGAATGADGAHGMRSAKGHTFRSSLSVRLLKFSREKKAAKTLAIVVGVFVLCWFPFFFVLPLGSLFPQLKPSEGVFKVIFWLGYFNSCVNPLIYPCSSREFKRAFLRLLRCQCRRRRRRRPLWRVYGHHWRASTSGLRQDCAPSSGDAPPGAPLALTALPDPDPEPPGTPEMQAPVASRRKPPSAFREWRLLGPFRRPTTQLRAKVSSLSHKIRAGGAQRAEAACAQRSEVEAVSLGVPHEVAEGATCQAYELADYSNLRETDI
In words: In vitro binding affinity against Alpha-1D adrenergic receptor at recombinant human receptor. To be noted: in the assay text read “at recombinant human receptor” for “of human liver microsomes”. An outline of the steps: (§1)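 Radioligand displacement on membranes from cultured cells expressing recombinant human α1a, α1b or α1d adrenoceptors, using [³H]prazosin as radioligand; Ki values reported.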
For orientation: Liver microsomes are vesicles of endoplasmic reticulum, rich in cytochrome P450 enzymes.

Test [2] deals with T2, Alpha-1A adrenergic receptor (Homo sapiens, UniProt P35348).
T2 sequence (P35348 whole entry): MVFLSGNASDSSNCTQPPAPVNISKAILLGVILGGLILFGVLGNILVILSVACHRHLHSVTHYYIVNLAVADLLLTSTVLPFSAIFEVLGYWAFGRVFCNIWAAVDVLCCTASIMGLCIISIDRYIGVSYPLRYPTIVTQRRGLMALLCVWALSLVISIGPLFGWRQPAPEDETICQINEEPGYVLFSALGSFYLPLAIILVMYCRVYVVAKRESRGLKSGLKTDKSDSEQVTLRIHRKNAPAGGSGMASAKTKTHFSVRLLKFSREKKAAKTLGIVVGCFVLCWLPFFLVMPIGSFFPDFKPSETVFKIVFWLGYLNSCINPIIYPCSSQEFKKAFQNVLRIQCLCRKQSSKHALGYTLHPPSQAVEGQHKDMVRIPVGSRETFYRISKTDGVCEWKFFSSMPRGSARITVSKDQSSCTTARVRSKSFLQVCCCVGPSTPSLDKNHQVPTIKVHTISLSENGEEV
Kind of test: In vitro binding affinity against Alpha-1A adrenergic receptor […]. A digest of the protocol: as §1

Test [3] is described as follows: Fold selectivity against alpha 1A adrenergic receptor over alpha 2A, 2B and 2C adrenergic receptors. A digest of the protocol:
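Ki ratio derived from radioligand displacement at recombinant human adrenoceptors: α1a with [³H]prazosin, and α2a, α2b and α2c with [³H]rauwolscine, on membranes from cultured cells.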

The target in test [4] is T3, Alpha-1B adrenergic receptor (Homo sapiens, UniProt P35368).
T3 sequence (P35368 whole entry): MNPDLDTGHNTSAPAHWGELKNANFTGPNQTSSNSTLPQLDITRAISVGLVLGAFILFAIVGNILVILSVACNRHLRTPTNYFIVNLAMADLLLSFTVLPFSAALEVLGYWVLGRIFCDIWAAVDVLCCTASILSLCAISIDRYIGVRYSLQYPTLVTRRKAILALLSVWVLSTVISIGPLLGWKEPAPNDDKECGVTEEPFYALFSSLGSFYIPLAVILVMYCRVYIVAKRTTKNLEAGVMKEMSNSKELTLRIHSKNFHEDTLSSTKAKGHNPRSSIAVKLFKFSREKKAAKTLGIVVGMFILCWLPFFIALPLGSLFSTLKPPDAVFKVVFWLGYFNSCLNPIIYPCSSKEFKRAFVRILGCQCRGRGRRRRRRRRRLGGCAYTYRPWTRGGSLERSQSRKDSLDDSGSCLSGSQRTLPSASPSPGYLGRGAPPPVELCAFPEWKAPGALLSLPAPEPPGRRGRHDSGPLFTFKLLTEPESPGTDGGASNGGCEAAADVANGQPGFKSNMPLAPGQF
In words: In vitro binding affinity against Alpha-1B adrenergic receptor at recombinant human receptor.

For `COC(=O)C1=C(C)NC(=O)N(C(=O)NCCCN2CCN(c3ccccc3OC)CC2)C1c1ccc(F)c(F)c1` (stereo not given), the Ki was found to be 31 nM in test [1], 0.1 nM in test [2] and 18 nM in test [4]. The same compound displayed a Fold selectivity in test [3] of over 360.

For the compound `COC(=O)C1=C(C)NC(=O)N(C(=O)NCCCN2CCN(c3ccccc3Cl)CC2)C1c1ccc(F)c(F)c1` (stereo not given), the values for the Ki in test [1], in test [2] and in test [4] were 14 nM, 0.2 nM and 15 nM, respectively. The Fold selectivity in test [3] was over 190.

On to `CC(=O)C1=C(C)NC(=O)N(C(=O)NCCCN2CCN(c3ccccc3C(N)=O)CC2)C1c1cc(F)c(F)c(F)c1` (stereo not given), for which the results for the Ki in test [1], in test [2] and in test [4] were 390 nM, 0.4 nM and 220 nM, respectively. Besides, the Fold selectivity in test [3] is over 160.

Turning to `COC(=O)C1=C(C)NC(=O)N(C(=O)NCCCN2CCN(c3ccccc3C)CC2)C1c1ccc(F)c(F)c1` (stereo not given), the Ki was found to be 9.8 nM in test [1], 0.3 nM in test [2] and 17 nM in test [4]. The Fold selectivity in test [3] was over 110.

On to `COC(=O)C1=C(C)NC(=O)N(C(=O)NCCCN2CCN(c3cccc([N+](=O)[O-])c3)CC2)C1c1ccc(F)c(F)c1` (stereo not given), for which the Ki was found to be 340 nM in test [1], 12 nM in test [2] and 150 nM in test [4]. Further, the Fold selectivity in test [3] was over 40.

With `COC(=O)C1=C(C)NC(=O)N(C(=O)NCCCN2CCN(c3ccccc3[N+](=O)[O-])C[C@@H]2C)C1c1ccc(F)c(F)c1` (stereo not given in full), the Ki in test [1] stood at 34 nM; in test [2] it was 0.02 nM; in test [4] it was 49 nM. In test [3], this compound showed a Fold selectivity of over 17000.

Take `COC(=O)C1=C(C)NC(=O)N(C(=O)NCCCN2CCN(c3ccccc3C(N)=O)CC2)C1c1cc(F)c(F)c(F)c1` (stereo not given): the Ki in test [1] was found to be 140 nM; in test [2], 0.3 nM; in test [4] it was 58 nM. Moreover, the Fold selectivity in test [3] is over 430.

`CC(=O)C1=C(C)NC(=O)N(C(=O)NCCCN2CCN(c3ccccc3C(N)=O)CC2)C1c1ccc(F)c(F)c1` (stereo not given): the Ki was 290 nM in test [1], 0.7 nM in test [2] and 170 nM in test [4]. In test [3], this compound registered a Fold selectivity of over 70.

In the case of `COCC1=C(C(=O)OC)C(c2cc(F)c(F)cc2F)N(C(=O)NCCCN2CCN(c3ccccc3C(N)=O)CC2)C(=O)N1` (stereo not given), the Ki was 190 nM in test [1], 0.1 nM in test [2] and 130 nM in test [4]. The Fold selectivity in test [3] is over 660.

Turning to `CCOc1ccccc1N1CCN(CCCNC(=O)N2C(=O)NC(C)=C(C(=O)OC)C2c2ccc(F)c(F)c2)CC1` (stereo not given), the Ki in test [1] worked out at 14 nM; in test [2], 0.1 nM; in test [4], 8.8 nM. In test [3], the Fold selectivity was over 210.

Turning to `COCC1=C(C(=O)OC)C(c2ccc(F)c(F)c2)N(C(=O)NCCCN2CCN(c3ccccc3C(N)=O)CC2)C(=O)N1` (stereo not given), the Ki in test [1] amounted to 140 nM; in test [2] it was 0.1 nM; in test [4], 100 nM. In test [3], the Fold selectivity is over 4500.

For `COC(=O)C1=C(C)NC(=O)N(C(=O)NCCCN2CCN(c3ccccc3[N+](=O)[O-])C[C@H]2C)C1c1ccc(F)c(F)c1` (stereo not given in full), the results for the Ki in test [1], in test [2] and in test [4] were 28 nM, 0.05 nM and 13 nM, respectively. Moreover, the Fold selectivity in test [3] was over 1600.

Regarding `CCC1=C(C(N)=O)C(c2ccc(F)cc2F)N(C(=O)NCCCN2CCN(c3ccccc3C(N)=O)CC2)C(=O)N1` (stereo not given), the Ki was 1100 nM in test [1], 1.3 nM in test [2] and 720 nM in test [4]. The same compound yielded a Fold selectivity in test [3] of over 600.

Regarding `COC(=O)C1=C(C)NC(=O)N(C(=O)NCCCN2CCN(c3ccccc3C(=O)OC)CC2)C1c1ccc(F)c(F)c1` (stereo not given), the results for the Ki in test [1], in test [2] and in test [4] were 30 nM, 0.2 nM and 25 nM, respectively. In test [3], the Fold selectivity was over 85.

For `COC(=O)C1=C(C)NC(=O)N(C(=O)NCCCN2CCN(c3cccc(C(F)(F)F)c3)CC2)C1c1ccc(F)c(F)c1` (stereo not given), the Ki was 120 nM in test [1], 4.9 nM in test [2] and 43 nM in test [4]. The same compound returned a Fold selectivity in test [3] of over 60.

Turning to `CCC1=C(C(=O)OC)C(c2ccc(F)cc2F)N(C(=O)NCCCN2CCN(c3ccccc3C(N)=O)CC2)C(=O)N1` (stereo not given), the figures for the Ki in test [1], in test [2] and in test [4] were 91 nM, 0.1 nM and 32 nM, respectively. Moreover, the Fold selectivity in test [3] is over 1900.

As for `COC(=O)C1=C(C)NC(=O)N(C(=O)NCCCN2CCN(c3ccccc3C#N)CC2)C1c1ccc(F)c(F)c1` (stereo not given), the inhibition constant Ki in test [1] was 12 nM and 15 nM; in test [2], 0.1 nM and 0.08 nM; in test [4], 15 nM. For the same compound, the Fold selectivity in test [3] is over 1300.

As to `COC(=O)C1=C(C)NC(=O)N(C(=O)NCCCN2CCN(c3ccc(C(C)=O)cc3)CC2)C1c1ccc(F)c(F)c1` (stereo not given), the Ki in test [1] stood at 1800 nM; in test [2] it was 430 nM; in test [4], 1300 nM. The same compound gave a Fold selectivity in test [3] of over 2.

Consider `COC(=O)C1=C(C)NC(=O)N(C(=O)NCCCN2CCN(c3ccccc3O)CC2)C1c1ccc(F)c(F)c1` (stereo not given), for which the values for the Ki in test [1], in test [2] and in test [4] were 31 nM, 0.6 nM and 16 nM, respectively. Also, the Fold selectivity in test [3] was over 65.

Regarding `COC(=O)C1=C(C)NC(=O)N(C(=O)NCCCN2CCN(c3cccc(Cl)c3)CC2)C1c1ccc(F)c(F)c1` (stereo not given), the Ki in test [1] came to 37 nM; in test [2], 0.7 nM; in test [4] it was 8.4 nM. This compound also returned a Fold selectivity in test [3] of over 195.

As to `COC(=O)C1=C(C)NC(=O)N(C(=O)NCCCN2CCN(c3ccc(OC)cc3C)CC2)C1c1ccc(F)c(F)c1` (stereo not given), the Ki amounted to 610 nM in test [1], 16 nM in test [2] and 510 nM in test [4]. The compound also showed a Fold selectivity in test [3] of over 20.

As to `COC(=O)C1=C(C)NC(=O)N(C(=O)NCCCN2CCN(c3ccccc3)CC2)C1c1ccc(F)c(F)c1` (stereo not given), the Ki in test [1] worked out at 21 nM; in test [2], 0.2 nM; in test [4], 7.5 nM. The compound further yielded a Fold selectivity in test [3] of over 55.

Consider `COC(=O)C1=C(C)NC(=O)N(C(=O)NCCCN2CCN(c3ccc(OC)cc3)CC2)C1c1ccc(F)c(F)c1` (stereo not given), for which the Ki in test [1] is 480 nM; in test [2] it was 14 nM; in test [4], 410 nM. This compound also came in with a Fold selectivity in test [3] of over 15.

In the case of `COC(=O)C1=C(C)NC(=O)N(C(=O)NCCCN2CCN(c3ccc(Cl)cc3)CC2)C1c1ccc(F)c(F)c1` (stereo not given), the figures for the Ki in test [1], in test [2] and in test [4] were 52 nM, 0.8 nM and 17 nM, respectively. In test [3], this compound displayed a Fold selectivity of over 65.

In the case of `COC(=O)C1=C(C)NC(=O)N(C(=O)NCCCN2CCN(c3ccccc3[N+](=O)[O-])CC2)C1c1ccc(F)c(F)c1` (stereo not given), the values for the Ki in test [1], in test [2] and in test [4] were 32 nM, 0.01 nM and 23 nM, respectively. This compound also registered a Fold selectivity in test [3] of over 23000.
